According to ChEMBL document CHEMBL1143723, “Antiproliferative cardenolides of an Elaeodendron sp. from the Madagascar rain forest(1)” (J Nat Prod, 2007):

Columns and labels:
Type in all cases: functional, cell-based
A2780 = test: Antiproliferative activity against human A2780 cells
[1] = Antiproliferative activity against human H522T1 cells; conditions: H522-T1
How it was run: (§1)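 Cultured human cancer lines (MDA-MB-435 breast, HT-29 colon, H522-T1 non-small cell, U937 histiocytic lymphoma) were exposed to compound, and growth was read by luminescence. The method follows an earlier report, with luminescence measured on a multilabel reader.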

HT-29 = test: Antiproliferative activity against human HT29 cells; how it was run: as §1
U-937 = test: Antiproliferative activity against human U937 cells; how it was run: as §1
MDA-MB-435 = test: Antiproliferative activity against human MDA-MB-435 cells; how it was run: as §1

| Compound | IC50 (A2780) [nM] | IC50 [1] [nM] | IC50 (HT-29) [nM] | IC50 (U-937) [nM] | IC50 (MDA-MB-435) [nM] |
| --- | --- | --- | --- | --- | --- |
| CO[C@H]1CCO[C@@H](O[C@@H]2C=C3CC[C@@H]4[C@H](CC[C@]5(C)[C@@H](C6=CC(=O)OC6)CC[C@]45O)[C@@]3(C)C[C@H]2O)[C@H]1O | 2500 |  |  |  |  |
| CO[C@H]1CCO[C@H]2O[C@@H]3C=C4CC[C@@H]5[C@H](CC[C@]6(C)[C@@H](C7=CC(=O)OC7)CC[C@]56O)[C@@]4(C)C[C@H]3O[C@]21O [ELAEODENDROSIDE B] | 19 | 80 | 80 | 50 | 150 |
| CO[C@H]1CCO[C@H]2O[C@@H]3C=C4CC[C@@H]5[C@H](CC[C@]6(C)[C@@H](C7=CC(=O)OC7)[C@@H](OC(C)=O)C[C@]56O)[C@@]4(C)C[C@H]3O[C@]21O [ELAEODENDROSIDE F] | 190 |  |  |  |  |
| CO[C@@H]1CCO[C@H]2O[C@@H]3C=C4CC[C@@H]5[C@H](CC[C@]6(C)[C@@H](C7=CC(=O)OC7)[C@@H](OC(C)=O)C[C@]56O)[C@@]4(C)C[C@H]3O[C@]21O [ELAEODENDROSIDE G] | 100 |  |  |  |  |
| CO[C@@H]1C[C@@H](C)O[C@H]2O[C@@H]3C=C4CC[C@@H]5[C@H](CC[C@]6(C)[C@@H](C7=CC(=O)OC7)[C@@H](OC(C)=O)C[C@]56O)[C@@]4(C)C[C@H]3O[C@]21O [ELAEODENDROSIDE T] | 85 | 180 | 180 | 150 | 370 |
| CO[C@H]1CCO[C@@H](O[C@@H]2C=C3CC[C@@H]4[C@H](CC(=O)[C@]5(C)[C@@H](C6=CC(=O)OC6)CC[C@]45O)[C@@]3(C)C[C@H]2O)[C@H]1O [ELAEODENDROSIDE U] | 30000 |  |  |  |  |
